For data set [1], the system named is Rattus norvegicus. Description: Toxicity in Wistar albino rat assessed as induction of haemorrhagic spots up to 3 g/kg, po after 8 hrs. The note with it: in vivo, 3000 mg/kg. The class given is organism-based. Put shortly:
(§1)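 Acute toxicity: albino rats of either sex in groups of six, oral doses from 100 up to 3000 mg kg^-1. Rats observed continuously for 8 h for changes in motor activity, ataxia, tremors, convulsions, sedation and lacrimation. Ulceration and haemorrhagic spots also inspected.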

The test system of data set [2] is Rattus norvegicus. As to the kind of experiment: Toxicity in Wistar albino rat assessed as induction of sedation up to 3 g/kg, po after 8 hrs. The class given is organism-based. To be noted: in vivo, 3000 mg/kg. Put shortly:
as §1

Data set [3] concerns Rattus norvegicus. As to the kind of experiment: Antiinflammatory activity in Wistar albino rat assessed as inhibition of carrageenan-induced paw oedema at 100 mg/kg, po measured 4 hrs after carrageenan challenge. It counts as functional. The method in brief:
(§2)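 Albino rats, 6 per group, dosed orally at 100 mg kg^-1; ibuprofen 100 mg kg^-1 as standard. One hour after dosing, 0.1 ml of 1% carrageenan with 2% gum acacia in normal saline injected subplantar into the right hind paw. Paw volume measured by plethysmometer; % inhibition versus control calculated. One-way ANOVA with Dunnett's t test.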
For orientation: In the carrageenan paw model, swelling and tenderness develop within hours.

Data set [4] relates to Rattus norvegicus. Description: Analgesic activity in Wistar albino rat […] assessed as reaction time for tail withdrawal at 100 mg/kg, po after 300 mins by tail flick method. The class given is functional. The method in brief:
(§3)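 Rat tail-flick test: latency for the rat to withdraw its tail from hot water at 55 ± 0.5 °C. Drugs given orally. Reaction time in seconds read at 60, 90, 120 and 300 min after dosing. Treated animals compared with control and with a nimesulide standard. Wistar albino rats, 150-200 g, either sex; food withdrawn 12 h before and during testing.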

For data set [5], the system named is Rattus norvegicus. Description: Analgesic activity in Wistar albino rat […] assessed as increase in reaction time for tail withdrawal at 100 mg/kg, po after 300 mins by tail flick method. The class given is functional. Put shortly: as §3
On the technique in general: In hot-plate and tail-flick tests a longer latency is read as antinociception.

Data set [6] has as its system Rattus norvegicus. Description: Analgesic activity in Wistar albino rat […] assessed as reaction time for tail withdrawal at 100 mg/kg, po after 60 mins by tail flick method. The class given is functional. The method in brief:
as §3

The subject of data set [7] is Rattus norvegicus. Description: Analgesic activity in Wistar albino rat […] assessed as reaction time for tail withdrawal at 100 mg/kg, po after 180 mins by tail flick method. The class given is functional.
Data set [8] has as its system Rattus norvegicus. Description: Antiinflammatory activity in Wistar albino rat assessed as inhibition of carrageenan-induced paw oedema at 100 mg/kg, po measured 0.5 hrs after carrageenan challenge. It counts as functional. Put shortly: as §2
Data set [9] relates to Rattus norvegicus. Description: Antiinflammatory activity in Wistar albino rat assessed as inhibition of carrageenan-induced paw oedema at 100 mg/kg, po measured 1 hr after carrageenan challenge. It counts as functional. Put shortly:
as §2

Data set [10] relates to Rattus norvegicus. As to the kind of experiment: Antiinflammatory activity in Wistar albino rat assessed as inhibition of carrageenan-induced paw oedema at 100 mg/kg, po measured 3 hrs after carrageenan challenge. It counts as functional. The method in brief: as §2
Data set [11] has as its system Rattus norvegicus. Description: Toxicity in Wistar albino rat assessed as effect on motor activity up to 3 g/kg, po after 8 hrs. It counts as organism-based. The note with it: in vivo, 3000 mg/kg. The method in brief:
as §1

The test system of data set [12] is Rattus norvegicus. As to the kind of experiment: Antiinflammatory activity in Wistar albino rat assessed as inhibition of carrageenan-induced paw oedema at 100 mg/kg, po measured 5 hrs after carrageenan challenge. The class given is functional. The method in brief: as §2
For data set [13], the system named is Rattus norvegicus. Description: Toxicity in Wistar albino rat assessed as mortality up to 3 g/kg, po after 24 hrs. The class given is organism-based. To be noted: in vivo, 3000 mg/kg. Put shortly:
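Albino rats of either sex, six per group, dosed orally from 100 up to 3000 mg kg^-1 body weight. Animals were watched continuously for 8 h for signs of acute toxicity such as altered motor activity, ataxia, tremors, convulsions, sedation and lacrimation, and were checked for mortality over a 24 h period. Food was withheld for 12 h before dosing.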

In data set [14] the test system is Rattus norvegicus. Description: Analgesic activity in Wistar albino rat […] assessed as increase in reaction time for tail withdrawal at 100 mg/kg, po after 180 mins by tail flick method. It counts as functional.
For data set [15], the system named is Rattus norvegicus. Description: Analgesic activity in Wistar albino rat […] assessed as reaction time for tail withdrawal at 100 mg/kg, po after 30 mins by tail flick method. The class given is functional.
In data set [16] the test system is Rattus norvegicus. Description: Toxicity in Wistar albino rat assessed as induction of gastric ulceration up to 3 g/kg, po after 8 hrs. It counts as organism-based, Stomach. To be noted: in vivo, 3000 mg/kg. The method in brief: as §1
The test system of data set [17] is Rattus norvegicus. Description: Analgesic activity in Wistar albino rat […] assessed as reaction time for tail withdrawal at 100 mg/kg, po after 120 mins by tail flick method. The class given is functional. The method in brief:
as §3

The test system of data set [18] is Rattus norvegicus. As to the kind of experiment: Toxicity in Wistar albino rat assessed as induction of convulsions and tremors up to 3 g/kg, po after 8 hrs. The class given is organism-based. To be noted: in vivo, 3000 mg/kg. Put shortly:
as §1

Data set [19] relates to Rattus norvegicus. Description: Antiinflammatory activity in Wistar albino rat assessed as inhibition of carrageenan-induced paw oedema at 100 mg/kg, po measured 2 hrs after carrageenan challenge. It counts as functional. Put shortly: as §2

As to `Cc1ccc2c(Cc3nn4c(C=O)c(-c5ccc(Cl)cc5)nc4s3)coc2c1`, the Activity entry is listed as “Non-toxic” in data set [1]; “Non-toxic” in data set [2]; 6.517 s in data set [4]; 142.89% in data set [5]; 5.35 s in [6]; 7.867 s in data set [7]. The Activity result in data set [11] was “Non-toxic”; in data set [13], “Non-toxic”; in [14], 193.21%; in data set [15], 3.55 s; in data set [16], “Non-toxic”; in data set [17], 6.667 s. The Activity result in data set [18] is reported as “Non-toxic”. The inhibition in vivo – broadly, the percentage by which the read-out fell short of the control – at 100 mg/kg worked out at 47.2% in data set [3]; 3.6% in [8]; 11.4% in data set [9]; 42.5% in data set [10]; 48.8% in data set [12]; 24.3% in data set [19].
With `Cc1ccc2c(Cc3nn4c(CN5CCOCC5)c(-c5ccc(Br)cc5)nc4s3)coc2c1`, the Activity entry in data set [1] is “Non-toxic”; in [2] it was “Non-toxic”; in data set [4], 7.3 s; in data set [5], 172.08%; in data set [6], 4.067 s; in [7], 8.15 s. Besides, the Activity entry is reported as “Non-toxic” in data set [11]; “Non-toxic” in [13]; 203.76% in data set [14]; 3.5 s in data set [15]; “Non-toxic” in [16]; 6.45 s in data set [17]. Besides, in [18], the Activity entry is on record as “Non-toxic”. The inhibition in vivo at 100 mg/kg in [3] is 51.2%; in data set [8] it was 8.38%; in [9] it was 12.4%; in [10], 43.4%; in [12], 52.7%; in [19], 31.7%.
On to `Cc1ccc2c(Cc3nn4c(CN5CCOCC5)c(-c5ccc([N+](=O)[O-])cc5)nc4s3)coc2c1`, for which the Activity result was “Non-toxic” in data set [1]; “Non-toxic” in data set [2]; 8.033 s in [4]; 199.4% in [5]; 5.933 s in data set [6]; 9.3 s in [7]. Also, the Activity entry in [11] was “Non-toxic”; in data set [13], “Non-toxic”; in data set [14], 246.62%; in [15], 3.6 s; in data set [16], “Non-toxic”; in data set [17], 8.433 s. For the same compound, the Activity result in data set [18] is given as “Non-toxic”. Moreover, the inhibition in vivo at 100 mg/kg in data set [3] was 48%; in data set [8], 3.6%; in data set [9] it was 5.19%; in data set [10], 41.6%; in [12], 51.2%; in data set [19], 24.3%.
On to `Cc1ccc2c(Cc3nn4c(CN5CCOCC5)c(-c5ccc(Cl)cc5)nc4s3)coc2c1`, for which the Activity entry in data set [1] was “Non-toxic”; in data set [2] it was “Non-toxic”; in data set [4] it was 6.95 s; in data set [5] it was 159.03%; in data set [6] it was 5.45 s; in data set [7] it was 8.2 s. The Activity result in data set [11] was “Non-toxic”; in data set [13], “Non-toxic”; in data set [14], 205.62%; in [15], 3.767 s; in [16], “Non-toxic”; in [17] it was 6.767 s. Besides, in [18], the Activity entry is on record as “Non-toxic”. Moreover, the inhibition in vivo at 100 mg/kg in [3] worked out at 48%; in data set [8] it was 4.77%; in data set [9] it was 15.5%; in data set [10], 43.4%; in data set [12], 50.4%; in [19], 28.9%.
`Cc1ccc2c(Cc3nn4c(CO)c(-c5ccc(Br)cc5)nc4s3)coc2c1`: the Activity result in [1] is listed as “Non-toxic”; in data set [2] it was “Non-toxic”; in [4] it was 6.067 s; in [5] it was 126.12%; in [6] it was 4.583 s; in data set [7], 7.4 s. For the same compound, the Activity result in [11] is reported as “Non-toxic”; in data set [13], “Non-toxic”; in data set [14], 177.3%; in data set [15] it was 3.667 s; in data set [16] it was “Non-toxic”; in [17], 5.917 s. In data set [18], the Activity result is “Non-toxic”. Also, the inhibition in vivo at 100 mg/kg in data set [3] is 44.9%; in data set [8], 2.38%; in data set [9], 7.2%; in [10] it was 36.6%; in [12], 47.3%; in data set [19], 13.1%.
As to `Cc1ccc2c(Cc3nn4c(CO)c(-c5ccc(Cl)cc5)nc4s3)coc2c1`, the Activity entry is “Non-toxic” in data set [1]; “Non-toxic” in [2]; 5.433 s in data set [4]; 102.49% in data set [5]; 4.35 s in [6]; 7.133 s in [7]. The Activity result in [11] is given as “Non-toxic”; in data set [13] it was “Non-toxic”; in data set [14] it was 165.85%; in [15], 3.65 s; in data set [16], “Non-toxic”; in data set [17], 5.467 s. Also, in data set [18], the Activity entry is listed as “Non-toxic”. Also, the inhibition in vivo at 100 mg/kg is 54.3% in data set [3]; 9.61% in [8]; 14.5% in data set [9]; 45.9% in data set [10]; 58.9% in data set [12]; 28.9% in data set [19].
For `Cc1ccc2c(Cc3nn4c(C=O)c(-c5ccc(Br)cc5)nc4s3)coc2c1`, the Activity result was “Non-toxic” in [1]; “Non-toxic” in data set [2]; 7.55 s in data set [4]; 181.4% in data set [5]; 4.433 s in [6]; 9.083 s in data set [7]. Besides, the Activity entry in data set [11] is on record as “Non-toxic”; in data set [13] it was “Non-toxic”; in data set [14] it was 238.53%; in data set [15] it was 3.983 s; in data set [16], “Non-toxic”; in data set [17], 6.5 s. Also, the Activity result in data set [18] was “Non-toxic”. The inhibition in vivo at 100 mg/kg in [3] was found to be 10.2%; in data set [8], 1.15%; in data set [9], 12.4%; in [10], 10.8%; in data set [12], 12.4%; in [19], 11.2%.
